ChEMBL document CHEMBL1145795, “Design, synthesis, and evaluation of analogues of 3,3,3-trifluoro-2-hydroxy-2-phenyl-propionamide as orally available general anesthetics” (J Med Chem, 2003)
pIC50: −log10 of the molar value. Calls of active or inactive are those of the source. No cut-off for these calls is given here.

Columns and labels:
[1] = system: Rattus norvegicus; assay: Compound was tested for minimum alveolar concentration in rat at dose 60 mg/kg administered intraperitoneally; assay type: functional; conditions: route intraperitoneal
Procedure, shortened: (§1)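 Rats were isoflurane-induced, intubated and ventilated, with femoral arterial and venous lines and normothermia. Baseline MAC was taken by tail clamp for 1 min, stepping isoflurane by 0.1% with 12–15 min equilibration. MAC was the midpoint between movement and no movement. The compound (60 mg/kg) was sonicated in 3 mL peanut oil and given ip. MAC was redetermined at 30 min and 1 h. Blood pressure was recorded; values are given as mean ± SEM.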

[2] = system: Rattus norvegicus; assay: Compound was tested for blood pressure in rat at dose 60 mg/kg administered intraperitoneally; assay type: functional; conditions: route intraperitoneal; procedure, shortened: as §1
[3] = system: HEK293; assay: Effect on HEK293 cells co-expressing voltage-gated Na+ channel rNav 1.3 and beta-3 at 10 uM; NE=No effect; assay type: functional, cell-based
Procedure, shortened: (§2)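 rNaV1.3 coexpressed with β3 in HEK293 cells (and Xenopus oocytes), exposed to 10 µM or 100 µM and assessed for Na+ channel block.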

[4] = organism: Rattus norvegicus; assay: Compound was tested for anticonvulsant activity using rotarod method in rat; assay type: functional
Procedure, shortened: (§3)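 NINDS ADD Phase II quantification with oral dosing. […] Therapeutic index is rotarod TD50 divided by the MES or scMET ED50.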

[5] = system: Mus musculus; assay: Compound was tested for anticonvulsant activity against maximal electroshock at dose 30 mg/kg in time 0.5 hr in mice administered subcutaneously; assay type: functional; conditions: route subcutaneous
Procedure, shortened: (§4)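 Run by the NINDS ADD program in mice, challenged with maximal electroshock or subcutaneous metrazol at 0.5 h and 4 h after dosing. Protection is scored per animal (e.g. […], 5 for scMet at 100 mg/kg).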

[6] = system: Mus musculus; assay: Compound was tested for anticonvulsant activity using rotarod method at dose 300 mg/kg in time 0.5 hr in mice administered subcutaneously; assay type: functional; conditions: route subcutaneous
Procedure, shortened: (§5)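 NINDS ADD rotarod neurotoxicity screen in mice at 0.5 h and 4 h post-dose. The score is inability to grasp the rotating rod; loss of righting reflex after falling was also noted.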

[7] = system: Rattus norvegicus; assay: Compound was tested for isoflurane minimum alveolar concentration in rat at dose 60 mg/kg administered intraperitoneally; assay type: functional; conditions: route intraperitoneal; procedure, shortened: as §1
[8] = system: Mus musculus; assay: Compound was tested for anticonvulsant activity against maximal electroshock at dose 100 mg/kg in time 0.5 hr in mice administered subcutaneously; assay type: functional; conditions: route subcutaneous; procedure, shortened: as §4
[9] = biological target: Protein kinase C (PKC) (Homo sapiens) (UniProt O94806+P41743+P17252+P05129+Q05655+P05771+Q05513+Q02156+P24723+Q15139+Q04759); assay: Inhibition of protein kinase C at 100 uM; NE=no effect; assay type: protein assay
[10] = system: Mus musculus; assay: Compound was tested for anticonvulsant activity against subcutaneous metrazole at dose 100 mg/kg in time 4 hr in mice administered subcutaneously; assay type: functional; procedure, shortened: as §4
[11] = system: Mus musculus; assay: Compound was tested for anticonvulsant activity using rotarod method at dose 300 mg/kg in time 4 hr in mice administered subcutaneously; assay type: functional; conditions: route subcutaneous; procedure, shortened: as §5
[12] = system: Mus musculus; assay: Compound was tested for anticonvulsant activity against maximal electroshock at dose 300 mg/kg in time 0.5 hr in mice administered subcutaneously; assay type: functional; conditions: route subcutaneous; procedure, shortened: as §4
[13] = system: Mus musculus; assay: Compound was tested for anticonvulsant activity against subcutaneous metrazole at dose 30 mg/kg in time 0.5 hr in mice administered subcutaneously; assay type: functional; procedure, shortened: as §4
[14] = system: HEK293; assay: Inhibition of rat TASK-1 and TASK-3-leak K+ channels expressed in HEK293 cells at 100 uM; NE denotes no effects; assay type: functional, cell-based
[15] = system: Mus musculus; assay: Compound was tested for anticonvulsant activity against maximal electroshock at dose 300 mg/kg in time 4 hr in mice administered subcutaneously; assay type: functional; conditions: route subcutaneous; procedure, shortened: as §4
[16] = system: Rattus norvegicus; assay: Compound was tested for anticonvulsant activity against subcutaneous metrazole in rat; assay type: functional; conditions: sc; procedure, shortened: as §3
[17] = system: Mus musculus; assay: Compound was tested for anticonvulsant activity against maximal electroshock at dose 30 mg/kg in time 4 hr in mice administered subcutaneously; assay type: functional; conditions: route subcutaneous; procedure, shortened: as §4
[18] = organism: Rattus norvegicus; assay: Compound was tested for anticonvulsant activity against maximal electroshock in rat; assay type: functional; procedure, shortened: as §3
[19] = system: HEK293; assay: Effect on HEK293 cells co-expressing voltage-gated Na+ channel rNav 1.3 and beta-3 at 100 uM; NE=No effect; assay type: functional, cell-based; procedure, shortened: as §2
[20] = system: Mus musculus; assay: Compound was tested for anticonvulsant activity against subcutaneous metrazole at dose 300 mg/kg in time 0.5 hr in mice administered subcutaneously; assay type: functional; procedure, shortened: as §4
[21] = system: Mus musculus; assay: Compound was tested for anticonvulsant activity using rotarod method at dose 100 mg/kg in time 0.5 hr in mice administered subcutaneously; assay type: functional; conditions: route subcutaneous; procedure, shortened: as §5
[22] = organism: Rattus norvegicus; assay: Compound was tested for anticonvulsant activity by measuring the therapeutic index by maximal electroshock in rat; assay type: functional; procedure, shortened: as §3
[23] = system: Rattus norvegicus; assay: Compound was tested for anticonvulsant activity by measuring the therapeutic index by subcutaneous metrazole in rat; assay type: functional; procedure, shortened: as §3
[24] = system: Mus musculus; assay: Compound was tested for anticonvulsant activity against subcutaneous metrazole at dose 30 mg/kg in time 4 hr in mice administered subcutaneously; assay type: functional; procedure, shortened: as §4
[25] = system: Mus musculus; assay: Compound was tested for anticonvulsant activity against maximal electroshock at dose 100 mg/kg in time 4 hr in mice administered subcutaneously; assay type: functional; conditions: route subcutaneous; procedure, shortened: as §4
[26] = system: Mus musculus; assay: Compound was tested for anticonvulsant activity against subcutaneous metrazole at dose 100 mg/kg in time 0.5 hr in mice administered subcutaneously; assay type: functional; procedure, shortened: as §4
[27] = system: Mus musculus; assay: Compound was tested for anticonvulsant activity using rotarod method at dose 100 mg/kg in time 4 hr in mice administered subcutaneously; assay type: functional; conditions: route subcutaneous; procedure, shortened: as §5
[28] = system: Mus musculus; assay: Compound was tested for anticonvulsant activity against subcutaneous metrazole at dose 300 mg/kg in time 4 hr in mice administered subcutaneously; assay type: functional; procedure, shortened: as §4
[29] = biological target: Gamma-aminobutyric acid receptor subunit gamma-1 (Rattus norvegicus) (UniProt P23574); assay: Enhanced 10 uM GABA-A receptor currents in rat hippocampal neurons; NE=no effect; assay type: functional, tissue-based; conditions: Hippocampus
Procedure, shortened: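 Peak current is expressed as percent of the GABA-alone control. Concentration–response was fitted to a four-parameter logistic; values are given as mean ± SEM.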

[30] = biological target: T1, Sodium channel protein type 4 subunit alpha (Homo sapiens, UniProt P35499); assay: Inhibition of sodium channels through phasic blockade; assay type: functional
[31] = biological target: T1, Sodium channel protein type 4 subunit alpha; assay: Inhibition of sodium channels through tonic blockade; assay type: functional

T1 sequence (P35499 whole entry): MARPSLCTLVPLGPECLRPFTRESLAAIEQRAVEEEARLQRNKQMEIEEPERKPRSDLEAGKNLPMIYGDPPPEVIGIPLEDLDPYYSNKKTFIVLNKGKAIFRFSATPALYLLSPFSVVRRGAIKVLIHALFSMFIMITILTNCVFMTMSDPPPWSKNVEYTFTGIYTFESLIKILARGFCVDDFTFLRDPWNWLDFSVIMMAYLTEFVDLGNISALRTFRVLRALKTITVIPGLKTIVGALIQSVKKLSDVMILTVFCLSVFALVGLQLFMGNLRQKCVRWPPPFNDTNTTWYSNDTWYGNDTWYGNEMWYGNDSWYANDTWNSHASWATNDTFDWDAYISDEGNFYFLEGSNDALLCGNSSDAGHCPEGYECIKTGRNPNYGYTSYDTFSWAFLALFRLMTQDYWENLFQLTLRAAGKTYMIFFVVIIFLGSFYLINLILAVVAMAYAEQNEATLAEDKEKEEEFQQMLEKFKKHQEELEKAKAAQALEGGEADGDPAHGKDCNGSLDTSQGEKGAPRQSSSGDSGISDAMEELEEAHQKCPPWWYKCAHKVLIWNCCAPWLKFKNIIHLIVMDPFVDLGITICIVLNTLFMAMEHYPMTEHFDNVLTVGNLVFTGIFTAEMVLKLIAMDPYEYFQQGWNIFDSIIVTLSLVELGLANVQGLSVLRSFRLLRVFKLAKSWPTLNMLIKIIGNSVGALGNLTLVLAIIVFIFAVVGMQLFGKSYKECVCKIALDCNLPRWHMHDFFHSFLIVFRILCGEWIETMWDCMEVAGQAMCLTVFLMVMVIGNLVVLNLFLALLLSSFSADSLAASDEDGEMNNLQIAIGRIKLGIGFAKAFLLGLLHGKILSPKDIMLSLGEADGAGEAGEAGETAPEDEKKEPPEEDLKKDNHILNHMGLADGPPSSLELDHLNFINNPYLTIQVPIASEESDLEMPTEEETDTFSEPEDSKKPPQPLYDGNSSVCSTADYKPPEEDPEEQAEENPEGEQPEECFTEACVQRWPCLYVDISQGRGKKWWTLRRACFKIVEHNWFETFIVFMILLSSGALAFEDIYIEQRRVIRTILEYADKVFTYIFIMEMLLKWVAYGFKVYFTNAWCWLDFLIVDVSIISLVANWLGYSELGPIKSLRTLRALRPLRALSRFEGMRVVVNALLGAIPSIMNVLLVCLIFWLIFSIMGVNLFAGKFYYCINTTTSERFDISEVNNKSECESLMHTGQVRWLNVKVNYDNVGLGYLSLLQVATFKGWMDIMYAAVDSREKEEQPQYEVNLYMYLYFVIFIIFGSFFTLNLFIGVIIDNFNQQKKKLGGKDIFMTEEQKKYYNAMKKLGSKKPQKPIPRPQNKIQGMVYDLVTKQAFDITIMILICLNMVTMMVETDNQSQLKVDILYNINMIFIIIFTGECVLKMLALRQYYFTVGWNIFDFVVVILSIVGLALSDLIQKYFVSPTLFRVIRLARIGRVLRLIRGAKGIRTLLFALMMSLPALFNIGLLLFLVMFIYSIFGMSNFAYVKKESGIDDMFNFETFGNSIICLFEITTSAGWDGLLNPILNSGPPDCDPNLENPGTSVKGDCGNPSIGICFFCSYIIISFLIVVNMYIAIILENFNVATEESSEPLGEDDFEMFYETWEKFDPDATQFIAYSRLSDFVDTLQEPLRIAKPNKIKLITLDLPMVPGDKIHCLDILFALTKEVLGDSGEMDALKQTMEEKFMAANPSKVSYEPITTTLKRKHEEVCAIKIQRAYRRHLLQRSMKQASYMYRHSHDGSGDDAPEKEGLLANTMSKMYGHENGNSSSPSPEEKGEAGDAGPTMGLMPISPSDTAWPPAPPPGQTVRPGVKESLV
Gamma-aminobutyric acid receptor subunit gamma-1 (Rattus norvegicus), sequence (P23574 whole entry): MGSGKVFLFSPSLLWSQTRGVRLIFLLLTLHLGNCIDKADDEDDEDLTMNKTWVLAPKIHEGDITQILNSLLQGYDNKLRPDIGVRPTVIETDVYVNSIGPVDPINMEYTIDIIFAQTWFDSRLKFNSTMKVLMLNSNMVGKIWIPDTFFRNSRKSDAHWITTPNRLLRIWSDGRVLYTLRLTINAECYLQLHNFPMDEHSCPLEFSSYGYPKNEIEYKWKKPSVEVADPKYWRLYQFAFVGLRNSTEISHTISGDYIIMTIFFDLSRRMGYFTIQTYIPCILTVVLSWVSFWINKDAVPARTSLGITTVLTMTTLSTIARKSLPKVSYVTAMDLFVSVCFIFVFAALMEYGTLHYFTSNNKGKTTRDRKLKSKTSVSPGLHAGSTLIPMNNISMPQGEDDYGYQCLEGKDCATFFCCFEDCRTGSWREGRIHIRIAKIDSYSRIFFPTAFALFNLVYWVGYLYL

CC(O)(C(N)=O)c1ccccc1 (stereo not given) [ATROLACTAMIDE]
MAC reduction [1]: 0% | Mean blood pressure [2]: 127 mmHg

NCC(O)(c1ccccc1)C(F)(F)F (stereo not given)
MAC reduction [1]: -6.5% | Mean blood pressure [2]: 116 mmHg

NC(=O)C(OCc1ccccc1)(c1ccccc1)C(F)(F)F (stereo not given)
MAC reduction [1]: -4.4% | Mean blood pressure [2]: 121 mmHg

O=C(O)C(O)(c1ccccc1)C(F)(F)F (stereo not given)
MAC reduction [1]: -9.1% | Mean blood pressure [2]: 116 mmHg

CN1C(=O)C(O)(C(F)(F)F)c2ccccc21 (stereo not given)
MAC reduction [1]: -4.4% | Mean blood pressure [2]: 112 mmHg

NC(=O)C(O)(c1ccccc1)C(F)(F)F (stereo not given)
Activity [3]: inactive | Activity ([3]; Xenopus sp.): inactive | ED50 [4]: 100 mg/kg | Protection [5]: 0 | Protection [6]: 4 | Volume reduction [7]: 34% | Protection [8]: 3 | Activity [9]: inactive | Protection [10]: 0 | Protection [11]: 2 | Protection [12]: 1 | Protection [13]: 0 | Activity [14]: inactive | MAC reduction [1]: -34% | Protection [15]: 1 | ED50 [16]: 39 mg/kg | Protection [17]: 0 | Mean blood pressure [2]: 119 mmHg | ED50 [18]: 9.9 mg/kg | Activity [19]: inactive | Activity ([19]; Xenopus sp.): inactive | Protection [20]: 1 | Protection [21]: 4 | T.I. [22]: 10 | T.I. [23]: 2.6 | Protection [24]: 0 | Protection [25]: 3 | Protection [26]: 5 | Protection [27]: 2 | Protection [28]: 1 | Activity [29]: inactive

NC(=O)C(O)(Cc1ccccc1)C(F)(F)F (stereo not given)
MAC reduction [1]: 0% | Mean blood pressure [2]: 111 mmHg

CNC1(c2ccccc2Cl)CCCCC1=O (stereo not given) [KETAMINE]
pIC50 [30]: 2.64 | pIC50 [31]: 3.10

NC(=O)C(O)(c1ccccc1)C(F)(F)Cl (stereo not given)
MAC reduction [1]: -43% | Mean blood pressure [2]: 81 mmHg

NC(=O)C(O)(CC(F)(F)F)c1ccccc1 (stereo not given)
MAC reduction [1]: -11% | Mean blood pressure [2]: 107 mmHg

O=C1Nc2ccccc2C1(O)C(F)(F)F (stereo not given)
MAC reduction [1]: -4.3% | Mean blood pressure [2]: 113 mmHg

O=C1NC(=O)C(c2ccccc2)(c2ccccc2)N1 [PHENYTOIN]
ED50 [4]: 66 mg/kg | ED50 [16]: > 300 mg/kg | ED50 [18]: 9.5 mg/kg | T.I. [22]: 6.9
